Measured values as given in ChEMBL document CHEMBL1250466, “CLEFMA-an anti-proliferative curcuminoid from structure-activity relationship studies on 3,5-bis(benzylidene)-4-piperidones” (Bioorg Med Chem, 2010).
Active and inactive are the calls of the source. The rule behind the calls is not given here.

Experiments:
[1] = Antiproliferative activity against human H441 cells assessed as decrease of hexosaminidase activity after 24 hrs; assay type: functional, cell-based; settings: NCI-H441, 24 h
Outline: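 H441 (NCI-H441) cells in McCoy's 5A with 5% heat-inactivated FBS, gentamicin 50 μg/ml, 37 °C, 5% CO2; 10×10^3 cells/well seeded, attached overnight. Compounds in DMSO (0.1% final) at 1, 10, 25, 100 μM for 24 h. Hexosaminidase substrate in citrate pH 5, 30 min 37 °C, stopped with glycine/EDTA pH 10.4, A405. Triplicate, repeated at least twice; IC50 from linear or exponential fit of concentration vs activity.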

NCI-H441 [2] = assay: Induction of apoptosis in human H441 cells assessed as caspase 3 activation by immunoblotting; assay type: functional, cell-based
NCI-H441 [3] = assay: Induction of autophagy in human H441 cells assessed as double-membrane pre-autophagosomal structures containing cell organelles at 1 to 10 uM after 24 hrs by transmission electron microscopic analysis; assay type: functional, cell-based
Outline: (§1)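 H441 cells exposed 24 h at 1 and 10 μM, then fixed 4 h at room temperature in 0.1 M cacodylate with 4% PFA and 2% glutaraldehyde. Post-fixed in 1% osmium tetroxide 1.5 h, dehydrated through a graded ethanol series, ultrasections stained with Sato's lead. Imaged by transmission electron microscopy at 2500×; untreated cells as controls.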

NCI-H441 [4] = assay: Induction of autophagy in human H441 cells assessed as large single-walled autophagic vacuoles at 1 to 10 uM after 24 by transmission electron microscopic analysis; assay type: functional, cell-based; outline: as §1
PANC-1 = assay: Antiproliferative activity against human PANC1 cells assessed as decrease of hexosaminidase activity at 1 to 100 uM after 24 to 72 hrs; assay type: functional, cell-based
Outline: (§2)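 Cells kept as for H441 but in RPMI 1640 with 5% heat-inactivated FBS and gentamicin 50 μg/ml; 10×10^3 cells/well seeded, attached overnight. Compounds in DMSO (0.1% final) at 1, 10, 25, 100 μM for 24, 48 and 72 h. Remaining cells read by hexosaminidase activity (substrate in citrate pH 5, 30 min 37 °C, glycine/EDTA pH 10.4 stop, A405) as percent of DMSO control; triplicate, repeated at least twice.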

NCI-H441 [5] = assay: Induction of autophagosome formation in human H441 cells at 10 uM after 24 using monodansylcadaverine staining by fluorescent microscopic analysis in presence of 3-methyladenine; assay type: functional, cell-based
Outline: (§3)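 H441 cells labeled with the autophagic-vacuole marker monodansylcadaverine after treatment and examined by fluorescence microscopy; autophagy inhibition tested with 3-methyladenine.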

NCI-H441 [6] = assay: Induction of autophagy in human H441 cells assessed as chromatin condensation at 1 to 10 uM after 24 by transmission electron microscopic analysis; assay type: functional, cell-based; outline: as §1
NCI-H441 [7] = assay: Induction of autophagosome formation in human H441 cells at 10 uM after 24 using monodansylcadaverine staining by fluorescent microscopic analysis; assay type: functional, cell-based; outline: as §3
NCI-H441 [8] = assay: Induction of apoptosis in human H441 cells assessed as caspase 3/7 activation by immunoblotting; assay type: functional, cell-based
PC-3 = assay: Antiproliferative activity against human PC3 cells assessed as decrease of hexosaminidase activity at 1 to 100 uM after 24 to 72 hrs; assay type: functional, cell-based; outline: as §2
NCI-H441 [9] = assay: Induction of autophagy in human H441 cells assessed as blebbing of nuclear membrane at 1 to 10 uM after 24 by transmission electron microscopic analysis; assay type: functional, cell-based; outline: as §1
NCI-H441 [10] = assay: Induction of apoptosis in human H441 cells; assay type: functional, cell-based
MIA PaCa-2 = assay: Antiproliferative activity against human MIAPaCa2 cells assessed as decrease of hexosaminidase activity at 1 to 100 uM after 24 to 72 hrs; assay type: functional, cell-based; outline: as §2
NCI-H441 [11] = assay: Induction of autophagy in human H441 cells assessed as peri-nuclear accumulation of cell organelles at 1 to 10 uM after 24 by transmission electron microscopic analysis; assay type: functional, cell-based; outline: as §1
NCI-H441 [12] = assay: Induction of autophagy in human H441 cells assessed as peri-nuclear accumulation of mitochondria at 1 to 10 uM after 24 by transmission electron microscopic analysis; assay type: functional; outline: as §1
NCI-H441 [13] = assay: Induction of apoptosis in human H441 cells assessed as caspase cleavage by immunoblotting; assay type: functional, cell-based

**Q.** For `O=C(CCC(=O)N1C/C(=C\c2ccccc2F)C(=O)/C(=C/c2ccccc2F)C1)N[C@@H]1[C@@H](O)[C@H](O)[C@@H](CO)O[C@H]1O`, which IC50 [1] is on record?
**A.** Its IC50 is 79 µM.

**Q.** Which IC50 [1] does the source give for `O=C1/C(=C/c2ccccc2[N+](=O)[O-])CNC/C1=C\c1ccccc1[N+](=O)[O-]` here?
**A.** The IC50 was 93 µM.

**Q.** For `CN(C)c1ccc(/C=C2\CNC/C(=C\c3ccc(N(C)C)cc3)C2=O)cc1`, which IC50 [1] is on record?
**A.** The IC50 was 101 µM.

**Q.** For `CCCCCCCCCC/C=C/C(CC(=O)O)C(=O)N1C/C(=C\c2ccccc2F)C(=O)/C(=C/c2ccccc2F)C1` (configuration not stated), which IC50 [1] is on record?
**A.** Its IC50 is 58 µM.

**Q.** Which IC50 [1] does the source give for `CCCCCCCCCCCC/C=C/C(CC(=O)O)C(=O)N1C/C(=C\c2ccccc2F)C(=O)/C(=C/c2ccccc2F)C1` (configuration not stated) here?
**A.** Its IC50 is 47 µM.

**Q.** For `O=CN1C/C(=C\c2ccccc2F)C(=O)/C(=C/c2ccccc2F)C1`, which IC50 [1] is on record?
**A.** Its IC50 is 49 µM.

**Q.** With `O=C1/C(=C/c2ccccc2Br)CNC/C1=C\c1ccccc1Br` as the compound, how does the IC50 [1] read?
**A.** The IC50 was 6 µM.

**Q.** For `O=C(O)CCC(=O)N1C/C(=C\c2ccccc2F)C(=O)/C(=C/c2ccccc2F)C1`, which IC50 [1] is on record?
**A.** Its IC50 is 69 µM.

**Q.** Which IC50 [1] does the source give for `O=C1/C(=C/c2ccc(Cl)cc2)CNC/C1=C\c1ccc(Cl)cc1` here?
**A.** Its IC50 is 87 µM.

**Q.** Which IC50 [1] does the source give for `O=C1/C(=C/c2ccccc2)CNC/C1=C\c1ccccc1` here?
**A.** Its IC50 is 12 µM.

**Q.** With `O=C1/C(=C/c2ccccc2Cl)CNC/C1=C\c1ccccc1Cl` as the compound, how does the IC50 [1] read?
**A.** The IC50 was 5 µM.

**Q.** With `CCCCCCCCCCCCCCCCNC(=O)CCC(=O)N1C/C(=C\c2ccccc2F)C(=O)/C(=C/c2ccccc2F)C1` as the compound, how does the IC50 [1] read?
**A.** The IC50 was 64 µM.

**Q.** Which IC50 [1] does the source give for `O=C1/C(=C/c2ccccc2F)CN(C(=O)c2ccccc2C(=O)O)C/C1=C\c1ccccc1F` here?
**A.** Its IC50 is 56 µM.

**Q.** Which IC50 [1] does the source give for `O=C1/C(=C/c2ccc(F)cc2)CNC/C1=C\c1ccc(F)cc1` here?
**A.** Its IC50 is 45.7 µM.

**Q.** Which IC50 [1] does the source give for `O=C(CN1C/C(=C\c2ccccc2F)C(=O)/C(=C/c2ccccc2F)C1)NCc1ccc(F)cc1` here?
**A.** The IC50 was 46 µM.

**Q.** For `CCCCCCCCCCCCCCCC/C=C/C(CC(=O)O)C(=O)N1C/C(=C\c2ccccc2F)C(=O)/C(=C/c2ccccc2F)C1` (configuration not stated), which IC50 [1] is on record?
**A.** The IC50 was 84 µM.

**Q.** Which IC50 [1] does the source give for `CC(=O)N1C/C(=C\c2ccccc2F)C(=O)/C(=C/c2ccccc2F)C1` here?
**A.** The IC50 was 54 µM.

**Q.** With `O=C(O)/C=C\C(=O)N1C/C(=C\c2ccccc2Cl)C(=O)/C(=C/c2ccccc2Cl)C1` as the compound, how does the Activity (NCI-H441 [2]) read?
**A.** The Activity was “inactive”.

**Q.** What about the Activity (NCI-H441 [3]) of the same compound?
**A.** The Activity was “Active”.

**Q.** What about the Activity (NCI-H441 [4]) of the same compound?
**A.** Its Activity is “Active”.

**Q.** What about the Activity (PANC-1) of the same compound?
**A.** The Activity was “Active”.

**Q.** What about the Activity (NCI-H441 [5]) of the same compound?
**A.** The Activity was “inactive”.

**Q.** What about the Activity (NCI-H441 [6]) of the same compound?
**A.** The Activity was “inactive”.

**Q.** And the Activity (NCI-H441 [7])?
**A.** Its Activity is “Active”.

**Q.** And the IC50 [1]?
**A.** Its IC50 is 1 µM.

**Q.** And the Activity (NCI-H441 [8])?
**A.** The Activity was “inactive”.

**Q.** And the Activity (PC-3)?
**A.** Its Activity is “Active”.

**Q.** What about the Activity (NCI-H441 [9]) of the same compound?
**A.** Its Activity is “Active”.

**Q.** And the Activity (NCI-H441 [10])?
**A.** Its Activity is “inactive”.

**Q.** And the Activity (MIA PaCa-2)?
**A.** The Activity was “Active”.

**Q.** And the Activity (NCI-H441 [11])?
**A.** Its Activity is “Active”.

**Q.** And the Activity (NCI-H441 [12])?
**A.** Its Activity is “Active”.

**Q.** And the Activity (NCI-H441 [13])?
**A.** The Activity was “inactive”.

**Q.** With `O=C1/C(=C/c2ccccc2F)CNC/C1=C\c1ccccc1F` as the compound, how does the Activity (NCI-H441 [3]) read?
**A.** The Activity was “Active”.

**Q.** What about the Activity (NCI-H441 [4]) of the same compound?
**A.** Its Activity is “Active”.

**Q.** What about the Activity (NCI-H441 [5]) of the same compound?
**A.** The Activity was “inactive”.

**Q.** And the Activity (NCI-H441 [6])?
**A.** The Activity was “inactive”.

**Q.** What about the Activity (NCI-H441 [7]) of the same compound?
**A.** The Activity was “Active”.

**Q.** What about the IC50 [1] of the same compound?
**A.** The IC50 was 44 µM.

**Q.** And the Activity (NCI-H441 [9])?
**A.** Its Activity is “Active”.

**Q.** What about the Activity (NCI-H441 [11]) of the same compound?
**A.** Its Activity is “Active”.

**Q.** What about the Activity (NCI-H441 [12]) of the same compound?
**A.** Its Activity is “Active”.

**Q.** For `O=C(O)CCCC(=O)N1C/C(=C\c2ccccc2F)C(=O)/C(=C/c2ccccc2F)C1`, which IC50 [1] is on record?
**A.** The IC50 was 60 µM.

**Q.** With `O=C1/C(=C/c2cccc(Cl)c2)CNC/C1=C\c1cccc(Cl)c1` as the compound, how does the IC50 [1] read?
**A.** The IC50 was 50 µM.

**Q.** With `O=C1/C(=C/c2ccccc2F)CN(C(=O)C2CCCCC2C(=O)O)C/C1=C\c1ccccc1F` (configuration not stated) as the compound, how does the IC50 [1] read?
**A.** The IC50 was 55 µM.

**Q.** For `Cc1ccc(S(=O)(=O)N2C/C(=C\c3ccccc3F)C(=O)/C(=C/c3ccccc3F)C2)cc1`, which IC50 [1] is on record?
**A.** Its IC50 is 50 µM.

**Q.** Which IC50 [1] does the source give for `O=C(O)/C=C/C(=O)N1C/C(=C\c2ccccc2F)C(=O)/C(=C/c2ccccc2F)C1` here?
**A.** Its IC50 is 29 µM.
